Bioassay records (PubChem BioAssay)
PfGluPho inh: PfG6PD (Plasmodium falciparum) enzyme inhibition | hit rate 0.78% among 350,000 | AID 504690 | inhibition, % at 20 µM | PfGluPho enzyme, NADPH resazurin-diaphorase fluorescence;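 active means inhibition reaching at least a set limit at 20 µM in the primary screen, cut at about 59% in these data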;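 further: 0% = DMSO wells with substrate and 100% = DMSO wells lacking glucose-6-phosphate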
PfM18AAP inh-1: PfM18AAP enzyme inhibition; recombinant PfM18AAP, H-Glu-NHMec fluorogenic cleavage; inhibition, % at 7.35 µM; hit rate 1.2% among 290,000;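 active means inhibition above the campaign mean inhibition over all tested compounds plus 3 SD, cut at about 28% in these data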;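 further: 0% = plate median of test compound wells and 100% = 2 mM ZnCl2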
EBNA-1 inhibitor: blocks EBNA-1 binding to DNA | hit rate 0.34% among 300,000 | inhibition, % at 14.8 µM | EBNA-1 DNA binding, fluorescence polarization; in the data active means inhibition above about 28%
UBC13 inh: blocks human UBC13 polyubiquitin chain formation; TR-FRET; hit rate 0.47% among 330,000; inhibition, % at 20 µM; AID 485273; P61088; in the data active means inhibition above about 45%, passing the limit was not always enough; inconclusive means no clear call, values can overlap the other calls
Target sequence (P61088 whole entry, looked up): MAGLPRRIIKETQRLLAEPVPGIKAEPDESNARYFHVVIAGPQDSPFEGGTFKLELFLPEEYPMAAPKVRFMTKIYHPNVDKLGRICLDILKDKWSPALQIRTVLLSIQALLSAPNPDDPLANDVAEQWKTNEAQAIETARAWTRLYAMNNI
Apaf-1 inh: inhibitors of human Apaf-1 apoptosome; AID 489030; inhibition, % at 20 µM; reconstituted apoptosome caspase-3 activity, DEVD-Rh110 fluorescence; hit rate 0.71% among 330,000; O14727; active means inhibition of at least 40% at 20 µM;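 further: plate controls were DMSO wells for no effect and DEVD-CHO caspase inhibitor wells for full effect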
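System: reconstituted apoptosome with Apaf-1, cytochrome c, caspase-9, procaspase-3, dATP; Signal: Rh110 fluorescence intensity; Schedule: 30 min compound preincubation, 50 min activation, room temperature; Reagent: cytochrome c trigger plus (Z-DEVD)2-Rh110 caspase-3 substrate.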
ZTA DNA inh: blocks Epstein-Barr virus ZTA, an EBNA-1 counter-screen; ZTA-DNA binding, fluorescence polarization; inhibition, % at 11 µM; hit rate 0.15% among 320,000; in the data active means inhibition above about 33%
PfM18AAP inh-2: confirmation of Plasmodium falciparum M18 aspartyl aminopeptidase inhibitors. shares compounds with PfM18AAP inh-1. recombinant PfM18AAP, H-Glu-NHMec fluorogenic cleavage. inhibition, % at 7.35 µM. hit rate 28% among 2,400;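 active means mean inhibition over replicate wells above the hit cutoff set for the earlier primary screen, cut at about 29% in these data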;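 further: 0% = median of test compound wells and 100% = 2 mM ZnCl2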
CTSL1 confirm: Cathepsin L (human) inhibition, confirmation; shares compounds with PfM18AAP inh-1; 2,400 tested, under 10 active; purified cathepsin L1, Z-Leu-Arg-MCA fluorescence; AID 2178; inhibition, % at 5.96 µM;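 active means average inhibition across replicates above the hit cutoff set in the earlier primary screen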;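 further: 0% = median of test compound wells and 100% = Z-Phe-Ala-diazomethylketone 1 µM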
Target sequence (P07711 whole entry, looked up): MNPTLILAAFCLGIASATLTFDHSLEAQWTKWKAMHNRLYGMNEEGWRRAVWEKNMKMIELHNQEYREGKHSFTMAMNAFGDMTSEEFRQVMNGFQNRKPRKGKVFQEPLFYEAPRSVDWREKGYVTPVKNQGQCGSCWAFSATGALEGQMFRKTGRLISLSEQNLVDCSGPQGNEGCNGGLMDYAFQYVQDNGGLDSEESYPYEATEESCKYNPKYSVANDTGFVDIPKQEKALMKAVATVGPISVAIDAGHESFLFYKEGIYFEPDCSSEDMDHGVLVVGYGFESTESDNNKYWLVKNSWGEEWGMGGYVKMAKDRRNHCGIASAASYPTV
PfG6PD confirm: confirmation of Plasmodium falciparum G6PD inhibitors; shares compounds with PfGluPho inh; recombinant PfGluPho, NADPH-diaphorase-resazurin fluorescence; inhibition, % at 20 µM; hit rate 34% among 2,400; AID 504753;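 active means inhibition of at least 50% at 20 µM in any single replicate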;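 further: 0% = DMSO with substrate and 100% = DMSO lacking glucose-6-phosphate substrate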
Diaphorase 10uM: counter-screen for P. falciparum G6PD inhibitors: diaphorase inhibitors, oxidizers | diaphorase-coupled resazurin reduction, fluorescence, NADPH 10 uM | shares compounds with PfGluPho inh | AID 504862 | inhibition, % at 20 µM | hit rate 39% among 820;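 active means average inhibition reaching 50% or more with the compound at 20 µM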;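 further: resorufin red fluorescence formed as diaphorase reduces resazurin using NADPH; 0% = DMSO with enzyme and 100% = DMSO without enzyme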
Diaphorase 30uM: counter-screen for P. falciparum G6PD inhibitors: diaphorase inhibitors, oxidizers. shares compounds with PfGluPho inh. AID 504863. Diaphorase/resazurin coupled assay, resorufin fluorescence, 30 uM NADPH. hit rate 29% among 820. inhibition, % at 20 µM;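 active means inhibition averaging 50% or more, tested at 20 µM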;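 further: 0% = DMSO with enzyme and 100% = DMSO wells lacking diaphorase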
Starred values were filed as active, the others as inactive. Rows were chosen to be rich in hits. Some 2.9% of all compounds tested hit in one or more screens of this group.

`COc1cccc(-n2c(=S)sc3c(=O)n(-c4ccccc4OC)c(=S)[nH]c32)c1` gave PfGluPho inh 39, PfM18AAP inh-1 5, EBNA-1 inhibitor 10, UBC13 inh -15, Apaf-1 inh 0 and ZTA DNA inh 1.
Screening O=[N+]([O-])c1cc(Cl)c(O)c2ncccc12 returned PfGluPho inh 38, PfM18AAP inh-1 2, UBC13 inh -57 and Apaf-1 inh 38.
Screening O=C(O)c1ccccc1C(=O)Nc1n[nH]c(=S)s1 returned PfGluPho inh 72*, PfM18AAP inh-1 63*, EBNA-1 inhibitor 5, UBC13 inh -1, Apaf-1 inh -39, ZTA DNA inh 10, PfM18AAP inh-2 9, CTSL1 confirm -3 and PfG6PD confirm 34.
For CCOC(=O)C1=C(C)N(c2ccc(Cl)cc2)C(=O)NC1c1cccc([N+](=O)[O-])c1 (stereo unspecified) the results were PfGluPho inh -2, PfM18AAP inh-1 -3, EBNA-1 inhibitor 1, UBC13 inh 7, Apaf-1 inh 23 and ZTA DNA inh 0.
Screening O=C1CSC(=S)N1/N=C/c1ccc(Cl)c([N+](=O)[O-])c1 returned PfM18AAP inh-1 22, EBNA-1 inhibitor 6, UBC13 inh 14, Apaf-1 inh 3 and ZTA DNA inh 4.
CCCOc1ccc(-c2c(=O)n(O)c3ccccc3[n+]2[O-])cc1 was read as PfGluPho inh 46, PfM18AAP inh-1 -24, EBNA-1 inhibitor -5, UBC13 inh -23, Apaf-1 inh 15 and ZTA DNA inh -4.
CC1(C)Cc2c(c(N3CCOCC3)nc3sc(C(=O)N4CCCCC4)c(N)c23)CO1 was read as PfGluPho inh 68*, PfM18AAP inh-1 33*, EBNA-1 inhibitor -6, UBC13 inh 20, Apaf-1 inh 8, ZTA DNA inh -4, PfM18AAP inh-2 -6, CTSL1 confirm 2 and PfG6PD confirm 15.
`CCC(Oc1ccccc1)C(=O)Nc1ccsc1C(=O)OC` (stereo unspecified) gave PfGluPho inh 25, PfM18AAP inh-1 3, EBNA-1 inhibitor 7, UBC13 inh 4, Apaf-1 inh 12 and ZTA DNA inh 1.
COc1ccc(-c2nc3ccccc3c(=O)n2NC(=S)N(C)C)cc1 was read as PfGluPho inh 80*, PfM18AAP inh-1 36*, EBNA-1 inhibitor -5, UBC13 inh 1, Apaf-1 inh 0, ZTA DNA inh -6, PfM18AAP inh-2 33*, CTSL1 confirm 2 and PfG6PD confirm 44.
Screening O=C(O)c1cccc(Nc2ncnc3c2cnn3-c2ccccc2)c1 returned PfGluPho inh -13, PfM18AAP inh-1 -2, EBNA-1 inhibitor 13, UBC13 inh 9, Apaf-1 inh -6 and ZTA DNA inh 8.
For COc1ccc(N2C(=O)C(CC(=O)Nc3ccccc3)N(Cc3ccccn3)C2=S)cc1 (stereo unspecified) the results were PfGluPho inh -3, PfM18AAP inh-1 -8, EBNA-1 inhibitor 1, UBC13 inh -5, Apaf-1 inh 0 and ZTA DNA inh 10.
Screening Nc1c(C(=O)N2CCOCC2)sc2nc(N3CCOCC3)c3c(c12)CCCC3 returned PfGluPho inh 66*, PfM18AAP inh-1 37*, EBNA-1 inhibitor 13, UBC13 inh inconclusive, Apaf-1 inh -5, ZTA DNA inh 9, PfM18AAP inh-2 10, CTSL1 confirm 1 and PfG6PD confirm -5.
CC(C)OCCCNC(=S)Nc1ccc(S(N)(=O)=O)cc1 was read as PfGluPho inh 61*, PfM18AAP inh-1 49*, EBNA-1 inhibitor 0, UBC13 inh 5, Apaf-1 inh -1, ZTA DNA inh -5, PfM18AAP inh-2 11, CTSL1 confirm -2 and PfG6PD confirm 44.
For Oc1ccc(/C=N/NC(=S)Nc2cccnc2)c(O)c1O the results were PfGluPho inh 80*, PfM18AAP inh-1 62*, PfM18AAP inh-2 34*, CTSL1 confirm 2, PfG6PD confirm 67*, Diaphorase 10uM 55* and Diaphorase 30uM 80*.
For Cc1cccc(N/N=C/c2ccc(O)c(O)c2O)c1 the results were PfGluPho inh 84*, PfM18AAP inh-1 36*, EBNA-1 inhibitor -2, UBC13 inh 20, Apaf-1 inh 8, ZTA DNA inh -7, PfM18AAP inh-2 17, CTSL1 confirm 2 and PfG6PD confirm 44.
For N#CCC(=O)N/N=C/c1ccc(Sc2nc3ccccc3s2)o1 the results were PfGluPho inh 68*, PfM18AAP inh-1 41*, EBNA-1 inhibitor 6, UBC13 inh 2, Apaf-1 inh 21, ZTA DNA inh 10, PfM18AAP inh-2 -51, CTSL1 confirm -7 and PfG6PD confirm 21.
Cc1cc(C)c2c(=O)n(CC(=O)N3CCC(N4CCCCC4)CC3)sc2n1 was read as PfGluPho inh 80*, PfM18AAP inh-1 43*, EBNA-1 inhibitor 3, UBC13 inh -15, Apaf-1 inh 2, ZTA DNA inh 17, PfM18AAP inh-2 2, CTSL1 confirm 4, PfG6PD confirm 63*, Diaphorase 10uM -2 and Diaphorase 30uM 2.
For CCOC(=O)C1CCCN(C(=O)Cn2sc3nc(C)cc(C)c3c2=O)C1 (stereo unspecified) the results were PfGluPho inh 68*, PfM18AAP inh-1 59*, EBNA-1 inhibitor -2, UBC13 inh -21, Apaf-1 inh 1, ZTA DNA inh -16, PfM18AAP inh-2 24, CTSL1 confirm -4, PfG6PD confirm 52*, Diaphorase 10uM -18 and Diaphorase 30uM -20.
`CC1CCc2c(sc(NC(=O)Cn3nc(C(F)(F)F)c4c3CCCCC4)c2C#N)C1` (stereo unspecified) gave PfGluPho inh 28, PfM18AAP inh-1 11, EBNA-1 inhibitor -10, UBC13 inh 6, Apaf-1 inh -8 and ZTA DNA inh 4.
For CCCNC(=O)Cn1sc2nc(C)cc(C)c2c1=O the results were PfGluPho inh 81*, PfM18AAP inh-1 58*, EBNA-1 inhibitor -6, UBC13 inh -18, Apaf-1 inh -3, ZTA DNA inh 5, PfM18AAP inh-2 30*, CTSL1 confirm 1, PfG6PD confirm 68*, Diaphorase 10uM -32 and Diaphorase 30uM -23.
Screening Cc1cccnc1NC(=O)c1ccc(S(=O)(=O)N2CCCC2)cc1 returned PfGluPho inh 6.
